Results reported in ChEMBL document CHEMBL1123378, “Cardiotonic agents. 1. Synthesis and structure-activity relationships in a new class of 3-, 4-, and 5-pyridyl-2(1H)-quinolone derivatives” (1986).

Assays:
[1] = organism: Cavia porcellus; test: Positive inotropic activity in isolated left guinea pig atria.; assay type: functional; details: read-out: ED50 (the source's name)
In short: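 Isolated guinea pig left atria were paced electrically with square-wave pulses (2.5 Hz, 5 ms, voltage 50% above threshold) and stretched to 0.5 g resting tension. The bath was Krebs–Henseleit at 32 °C, gassed with 95% O2/5% CO2. An isoprenaline dose–response curve was run first to test each preparation. The ED50 (mol/L, dose giving 50% of maximum effect) was derived by the Ariens–Van Rossum method.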

[2] = organism: Cavia porcellus; test: Maximum response compared to maximum response to isoprenaline.; assay type: functional
In short: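 Electrically paced isolated guinea pig left atria (2.5 Hz, 5 ms pulses, 50% above threshold) were held in Krebs–Henseleit at 32 °C under 95% O2/5% CO2 and 0.5 g resting tension. Intrinsic activity is the compound's maximal inotropic response divided by the isoprenaline maximum, with isoprenaline set to 1. The number of experiments is given per value.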

| SMILES | EC50 [1] | Intrinsic activity [2] |
| --- | --- | --- |
| COc1ccc(N)c2ccc(O)nc12.Cl | 235 µM | 0.23 |
| CCO/C=C\C(=O)Nc1cc(-c2cccnc2)ccc1OC | – | 0.54 |
| Cl.Nc1cc2ccccc2nc1O | > 77 µM | 0.2 |
| CCO/C=C\C(=O)Nc1cc(-c2cccnc2)ccc1Cl | – | 0.28 |
| Cl.Oc1cc(-c2ccncc2)c2cccc(O)c2n1 | 22 µM | 0.55 |
| CCO/C=C\C(=O)Nc1cccc(-c2cccnc2)c1 | – | 0.42 |
| Cc1[nH]c(=O)c(C#N)cc1-c1ccncc1 [MILRINONE] | 14 µM | 0.67 |
| Cl.Oc1ccc2c(-c3ccncc3)ccc(O)c2n1 | 20 µM | 0.24 |
| CCO/C=C\C(=O)Nc1cccc(-c2ccccn2)c1 | – | 0.33 |
| CC(C)NCC(O)c1ccc(O)c(O)c1 (centres undefined) [ISOPROTERENOL] | – | 1 |
| Oc1ccc2c(-c3cccnc3)cccc2n1 | 1.3 µM | 0.83 |

The next lines start with results.

| EC50 [1] | SMILES | Intrinsic activity [2] |
| --- | --- | --- |
| 31 µM | COc1ccc(-c2ccncc2)c2c1NC(=O)CC2 | 0.75 |
| 22 µM | COc1ccc(-c2ccccn2)c2c1NC(=O)CC2 | 0.44 |
| 6.75 µM | Br.Oc1ccc2c(-c3cccnc3)ccc(O)c2n1 | 0.62 |
| 8.3 µM | COc1ccc(-c2cccnc2)cc1NC(=O)CC(C)=O | 0.51 |
| 34.5 µM | COc1ccc(-c2ccccn2)c2ccc(O)nc12 | 0.62 |
| 12 µM | COc1cc([S+](C)[O-])ccc1-c1nc2cccnc2[nH]1 (centres undefined) [SULMAZOLE] | 0.85 |
| 35 µM | COc1ccc(-c2ccncc2)c2ccc(O)nc12.Cl | 0.75 |
| 12 µM | COc1ccc(-c2cccnc2)c2c1NC(=O)CC2 | 0.56 |
| 300 µM | Oc1nc2ccccc2cc1-c1cccnc1 | 0.08 |
| 38 µM | COc1cccc2c(-c3ccncc3)cc(O)nc12.Cl | 0.45 |
| 5.75 µM | COc1ccc(-c2cccnc2)c2ccc(O)nc12.Cl | 0.79 |
